One compound from ChEMBL document CHEMBL4311988, “Identification of novel non-nucleoside vinyl-stilbene analogs as potent norovirus replication inhibitors with a potential host-targeting mechanism” (Eur J Med Chem, 2019) can be followed below.

Series [1] concerns Norovirus. Put plainly: Antiviral activity against human norovirus infected in human HG23 cells assessed as inhibition of viral replication at 10 uM after 3 days by qRT-PCR analysis relative to control. It counts as functional. More on the design: scale not given: the % may be the effect or the level left. On the technique in general: In qPCR the cycle at which signal appears reflects the starting amount.

A short description of series [2]: Cytotoxicity against human HG23 cells assessed as cell viability at 10 uM after 3 days by tetrazolium dye based assay relative to control. Conditions: read-out: Activity. The method, boiled down:
(§1)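 HG23 cells were treated with DMSO or compound for 3 days, at 10 μM for single-point testing or across a dose range for CC50. Viability was read with a tetrazolium salt (EZ-CYTOX) reagent. Values are means of the most representative triplicate experiment with standard deviations.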

A short description of series [3]: Cytotoxicity against human HG23 cells assessed as reduction in cell viability after 3 days by tetrazolium dye based assay. A digest of the protocol:
as §1

The subject of series [4] is Norovirus. Put plainly: Antiviral activity against human norovirus infected in human HG23 cells assessed as inhibition of viral replication after 3 days by qRT-PCR analysis. The note with it: HG23, 72 h. It counts as functional, organism-based.
The nature of series [5]: Therapeutic index, ratio of CC50 for cytotoxicity against human HG23 cells harboring human norovirus replicons to EC50 for antiviral activity against norovirus infected in human HG23 cells. It counts as toxicity, cell-based. Conditions: read-out: Ratio CC50/EC50. Background: Replicon systems follow genome replication, usually without infectious particles.
Series [6] concerns Norovirus. Put plainly: Antiviral activity against human norovirus infected in HG23 cells assessed as inhibition of neomycin phosphotransferase protein expression after 5 days by Western blot analysis. The note with it: HG23, 120 h. In kind it is functional, organism-based. Background: A western blot detects proteins with antibodies after separation by electrophoresis.
Series [7] relates to Norovirus GII.4. Nature of the series: Inhibition of norovirus GII.4 RNA-dependent RNA polymerase using poly(C)RNA as substrate incubated for 10 mins and measured after 15 mins by picogreen staining based assay. A digest of the protocol:
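Recombinant human norovirus GII.4 Sydney 2012 RdRp (400 ng) was preincubated with compound (10 μM) or DMSO (0.5% v/v) for 10 min at 25 °C. It was then added to 5 μM rGTP, 6 μg/mL poly(C), 2.5 mM MnCl₂, 5 mM DTT, 0.01% BSA and 0.005% Tween 20 in 20 mM Tris-HCl pH 7.5. After 15 min at 25 °C, reactions were stopped with 10 mM EDTA and dsRNA quantified by PicoGreen fluorescence (ex 480/em 520). Two independent experiments were run in triplicate.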

The nature of series [8]: Metabolic stability in human liver microsomes assessed as compound remaining at 1 uM preincubated for 5 mins followed by NADPH addition and measured after 30 mins by LC-MS/MS analysis relative to control. In kind it is ADME, Microsome. The note with it: read-out: Stability. The method, boiled down: (§2)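 Human or mouse liver microsomes (0.5 mg/ml) in 0.1 M phosphate buffer pH 7.4 were preincubated with compound at 1 μM for 5 min at 37 °C. An NADPH regeneration system was then added or omitted, and incubation continued 30 min at 37 °C. Reactions were stopped with acetonitrile containing internal standard. Parent compound remaining was measured by LC-MS/MS (C18 column, 0.1% formic acid water/acetonitrile).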

Series [9] is described as follows: Metabolic stability in human liver microsomes assessed as compound remaining at 1 uM after 30 mins in absence of NADPH by LC-MS/MS analysis relative to control. In kind it is ADME, Microsome. Conditions: read-out: Stability. A digest of the protocol:
as §2

The nature of series [10]: Metabolic stability in mouse liver microsomes assessed as compound remaining at 1 uM preincubated for 5 mins followed by NADPH addition and measured after 30 mins in presence of NADPH relative to control. It counts as ADME, Microsome. The note with it: read-out: Stability. A digest of the protocol:
as §2

Series [11] in a line: Metabolic stability in mouse liver microsomes assessed as compound remaining at 1 uM after 30 mins in absence of NADPH by LC-MS/MS analysis relative to control. It counts as ADME, Microsome. The note with it: read-out: Stability. A digest of the protocol: as §2
For series [12], the system named is Murine norovirus 1. Nature of the series: Antiviral activity against MNV-1 infected in mouse RAW264.7 cells at 0.05 to 10 uM after 48 hrs by crystal violet staining based assay. In kind it is functional, cell-based.
Series [13] has as its system Feline calicivirus. Put plainly: Antiviral activity against feline calicivirus- infected in cat CRFK cells at >5 uM after 48 hrs by crystal violet staining based assay. In kind it is functional, organism-based.
In series [14] the target is T1, Nuclear factor erythroid 2-related factor 2 (Homo sapiens) (UniProt Q16236).
T1 sequence (whole entry): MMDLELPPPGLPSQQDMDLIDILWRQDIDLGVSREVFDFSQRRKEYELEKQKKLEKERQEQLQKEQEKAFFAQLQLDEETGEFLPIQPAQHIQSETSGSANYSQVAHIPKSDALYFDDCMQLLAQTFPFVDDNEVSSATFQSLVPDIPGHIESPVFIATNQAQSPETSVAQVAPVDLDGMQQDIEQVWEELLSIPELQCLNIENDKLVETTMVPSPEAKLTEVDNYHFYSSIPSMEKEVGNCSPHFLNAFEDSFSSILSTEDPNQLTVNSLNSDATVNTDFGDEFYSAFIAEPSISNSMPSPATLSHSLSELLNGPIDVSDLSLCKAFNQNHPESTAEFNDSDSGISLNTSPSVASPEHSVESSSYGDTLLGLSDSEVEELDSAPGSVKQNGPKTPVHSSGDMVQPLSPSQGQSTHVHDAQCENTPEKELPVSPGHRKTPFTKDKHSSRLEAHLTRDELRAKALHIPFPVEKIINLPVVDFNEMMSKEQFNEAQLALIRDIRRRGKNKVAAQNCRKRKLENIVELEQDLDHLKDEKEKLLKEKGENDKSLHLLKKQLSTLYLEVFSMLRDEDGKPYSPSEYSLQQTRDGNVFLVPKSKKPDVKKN
Nature of the series: Activation of NRF2 pathway in human HG23 cells transfected with human norovirus at 10 uM after 72 hrs by dual-luciferase reporter gene assay. It counts as cell-based. A digest of the protocol:
(§3)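 HG23 cells carrying the NV replicon were transfected with a Cignal finder reporter array and then given DMSO or 10 μM test compound for 72 h. Luciferase activity for each pathway was read with a dual-luciferase reagent.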

The target of series [15] is T2, Heat shock factor protein 1 (Homo sapiens) (UniProt Q00613).
T2 sequence (whole entry): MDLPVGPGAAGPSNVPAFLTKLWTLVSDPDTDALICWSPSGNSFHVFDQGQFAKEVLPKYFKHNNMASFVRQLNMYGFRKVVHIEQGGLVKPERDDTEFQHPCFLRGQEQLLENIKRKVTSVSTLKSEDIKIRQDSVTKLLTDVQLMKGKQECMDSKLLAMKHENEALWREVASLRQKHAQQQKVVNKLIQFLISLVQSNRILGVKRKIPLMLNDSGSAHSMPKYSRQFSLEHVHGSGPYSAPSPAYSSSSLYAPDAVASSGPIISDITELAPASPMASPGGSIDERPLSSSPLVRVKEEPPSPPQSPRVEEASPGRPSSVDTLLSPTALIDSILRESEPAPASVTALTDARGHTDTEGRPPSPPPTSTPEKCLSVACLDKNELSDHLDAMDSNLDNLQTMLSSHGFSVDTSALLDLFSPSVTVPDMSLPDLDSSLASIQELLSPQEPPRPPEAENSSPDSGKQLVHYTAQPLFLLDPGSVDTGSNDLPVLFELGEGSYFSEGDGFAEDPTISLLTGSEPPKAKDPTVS
Nature of the series: Activation of HSF-1 in human HG23 cells transfected with human norovirus at 10 uM after 72 hrs by dual-luciferase reporter gene assay. It counts as cell-based. The method, boiled down:
as §3

In series [16] the target is T2, Heat shock factor protein 1 (Homo sapiens). Nature of the series: Activation of HSF-1 in human HG23 cells transfected with human norovirus after 72 hrs by dual-luciferase reporter gene assay. It counts as cell-based. A digest of the protocol: as §3

Active and inactive are the calls of the source. No cut-off for these calls is given here.

With `C=Cc1c(OC)cc(/C=C/c2ccc(C(=O)N3CCN(Cc4ccc(C(F)(F)F)cc4)CC3)cc2)cc1OC`, the Activity is 4.2% in series [1] and “Dose-dependent effect” in series [16]. For the same compound, the viability at 72 h, 10 µM in series [2] was found to be 105%. Moreover, the CC50 at 72 h in series [3] is above 100 µM. In addition, the concentration for a half-maximal effect (EC50) in [4] stood at 2430 nM; in [6] it was 800 nM. Besides, the selectivity ratio in [5] is above 41.2. Further, the inhibition result in series [7] is “inactive”. Also, the remaining at 0.5 h, 1 µM in series [8] stood at 89.1%; in [9], 94.3%; in series [10] it was 70.5%; in series [11], 99.2%. Also, the outcome in series [12] was inactive. In addition, the outcome in [13], in [14] and in series [15] was Active.

In general, CC50 refers to the concentration giving 50% cytotoxicity. In general, EC50 refers to the concentration giving half of the maximal effect.
